Source: ChEMBL document CHEMBL2331352, “Syntheses and anti-allergic activity of 2-((bis(trimethylsilyl)methylthio/methylsulfonyl)methyl)-5-aryl-1,3,4-oxadiazoles” (Eur J Med Chem, 2013)
Calls of active or inactive are those of the source. No cut-off for these calls is given here.

What was measured:
RBL-2H3 [1] = test: Cytotoxicity against rat RBL2H3 cells at 50 to 100 uM after 24 hrs by Ez-cytox assay; type: cell-based; conditions: rbl-2h3, 24 h
Outline: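 IgE-sensitized RBL-2H3 cells (overnight, 200 ng/mL DNP-specific IgE) were exposed to compound at 0, 50 or 100 concentrations at 37 °C for 23–24 h. EZ-Cytox reagent was added at 10% of volume for 1 h at 37 °C and absorbance read at 450 nm. Viability is given as % of untreated control; mean ± S.D. of three independent experiments, each in triplicate.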

RBL-2H3 [2] = test: Antiallergic activity in rat RBL2H3 cells assessed as inhibition of IgE/Ag-induced beta-hexosaminidase activity at 100 uM incubated for 30 mins by spectrophotometric analysis; type: functional, cell-based
Outline: (§1)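 RBL-2H3 cells (2 × 10⁵/well) were sensitized overnight with anti-DNP IgE at 200 ng/mL and washed twice in PIPES buffer (25 mM PIPES, pH 7.2, 0.1% BSA, 1 mM CaCl₂, 5.6 mM glucose). They were pretreated 30 min at 37 °C with compound, then challenged with DNP-HSA 25 ng/mL for 15 min at 37 °C and chilled on ice. Supernatant was mixed with p-nitrophenyl-N-acetyl-glucosaminide in 0.1 M citrate pH 4.5 for 1 h at 37 °C. Reaction was stopped with 0.1 M carbonate pH 10.5 and read at 405 nm. Mean ± S.D. of three independent experiments, each in triplicate.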

RBL-2H3 [3] = test: Antiallergic activity in rat RBL2H3 cells assessed as inhibition of IgE/Ag-induced beta-hexosaminidase activity incubated for 30 mins by spectrophotometric analysis; type: functional, cell-based; conditions: for IC50: RBL-2H3, 0.5 h; outline: as §1
RBL-2H3 [4] = test: Antiallergic activity in rat RBL2H3 cells assessed as inhibition of IgE/Ag-induced beta-hexosaminidase activity at 50 uM incubated for 30 mins by spectrophotometric analysis; type: functional, cell-based; outline: as §1

| SMILES | IC50 (RBL-2H3 [3]) | Activity (RBL-2H3 [1]) | inhibition (RBL-2H3 [2]) | inhibition (RBL-2H3 [3]) | inhibition (RBL-2H3 [4]) |
| --- | --- | --- | --- | --- | --- |
| Cc1ccc(-c2nnc(CSC([Si](C)(C)C)[Si](C)(C)C)o2)cc1 |  |  | Active | Dose-dependent effect |  |
| C[Si](C)(C)C(SCc1nnc(-c2ccc(Cl)cc2)o1)[Si](C)(C)C |  |  | Active | Dose-dependent effect |  |
| Cc1ccc(-c2nnc(CS(=O)(=O)C([Si](C)(C)C)[Si](C)(C)C)o2)cc1 | 62.3 µM | Non-toxic | Active | Dose-dependent effect |  |

More lines, main results first:

| IC50 (RBL-2H3 [3]) | SMILES | Activity (RBL-2H3 [1]) | inhibition (RBL-2H3 [2]) | inhibition (RBL-2H3 [3]) | inhibition (RBL-2H3 [4]) |
| --- | --- | --- | --- | --- | --- |
| 37.2 µM | C[Si](C)(C)C([Si](C)(C)C)S(=O)(=O)Cc1nnc(-c2ccccc2)o1 | Non-toxic | Active | Dose-dependent effect |  |
| 98.8 µM | C[Si](C)(C)C(SCc1nnc(-c2ccccc2)o1)[Si](C)(C)C |  | Active | Dose-dependent effect | Active |
| 75.5 µM | C[Si](C)(C)C([Si](C)(C)C)S(=O)(=O)Cc1nnc(-c2ccc(Cl)cc2)o1 | Non-toxic | Active | Dose-dependent effect |  |
